# Screening results deposited in PubChem by several laboratories.
# This is a sample that favours compounds with a hit; in the whole collection about 2.5% have one here.
# TRPC4 agonist: TRPC4 (mouse) channel activation; Q9QUQ5; HEK293 TRPC4beta/mu-opioid, Fluo4 calcium fluorescence; stronger effect = higher value; B-score at 10 µM; hit rate 0.49% among 310,000;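 active means B-score above 5 SD of library B-scores, and initial fluorescence ratio not above library mean plus 5 SD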;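 further: positive B-score marks a calcium rise read as TRPC4 activation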
#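 Incubation: 45 min room-temperature Fluo4 loading, 110 s read / System: HEK293 cells stably co-expressing mouse TRPC4beta and mu-opioid receptor / Signal: Fluo4 fluorescence, kinetic / Control set: buffer (low) and maximal DAMGO (high) / Measure: integrated baseline-normalised fluorescence ratio, converted to per-well B score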
# TRPC6 act: activators of mouse TRPC6 channel; B-score at 10 µM; hit rate 0.13% among 310,000; HEK293-TRPC6 membrane potential dye fluorescence; stronger effect = higher value; AID 2550; Q61143;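 active means B-score of the integrated fluorescence ratio above library mean plus 3 SD, and starting fluorescence ratio within library mean plus 5 SD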;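 further: higher score means more depolarization so channel activation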
# DSG3 Ab inh: inhibitors of pemphigus antibody binding to human desmoglein-3. P32926. DSG3-coupled beads, scFv-anti-DSG3-GFP binding, flow cytometry; stronger effect = lower value. binding (percent of control), % at 10 µM. hit rate 0.48% among 310,000;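 active means binding more than 3 SD below its plate's average and above zero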
# TRPC4 potent: TRPC4 (mouse) allosteric potentiation; B-score at 10 µM; HEK293 TRPC4beta/mu-opioid, DAMGO EC20, Fluo-4 Ca2+ flux; stronger effect = higher value; Q9QUQ5; hit rate 0.42% among 310,000;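 active means B-score of calcium response area above 5 SD of library B-scores, with initial fluorescence ratio within 5 SD of library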;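 further: B-score of integrated fluorescence ratio over time as area under calcium response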
# TRPC6 inhibitor: blocks the mouse TRPC6 cation channel. Q61143. HEK293-TRPC6, membrane potential dye, ACh-evoked depolarization; stronger effect = lower value. B-score at 10 µM. hit rate 1.1% among 310,000. AID 2553;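 active means B-score under library mean minus 3 SD, initial fluorescence not abnormally high, positive integrated signal ratio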;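 further: B-score derived from integrated fluorescence ratio over the kinetic read; more negative B-score means stronger inhibition of depolarization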
# TRPC4 block: blocks the mouse TRPC4 cation channel | hit rate 0.39% among 300,000 | Q9QUQ5 | AID 2247 | HEK293 TRPC4beta/mu-opioid, DAMGO-evoked Fluo4 calcium flux; stronger effect = lower value | B-score at 10 µM;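 active means B-score over 3 SD under the library average, no early fluorescence shift, positive overall ratio signal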
#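 Assay system: TRPC4beta/mu-opioid receptor HEK293 cell line; compound dosing: single concentration per test compound; detection: Fluo4 Ca2+ flux fluorescence; evaluation: per-well B score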
# HEK293 MPD ctr: counter-screen for TRPC6 modulators: effect in parental HEK293 cells. shares compounds with TRPC6 inhibitor. membrane potential dye fluorescence. membrane potential signal change, % at 10 µM. hit rate 51% among 2,400. AID 488924;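 active means membrane potential signal moves up or down beyond 5 SD from buffer-only wells, on both duplicate plates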
# HEK293 MPD ctr 2: parental HEK293 nonspecific activity of TRPC6 modulators, second screen. shares compounds with TRPC6 inhibitor. membrane potential dye fluorescence; after compound, maximal acetylcholine stimulation. inhibition, % at 10 µM. hit rate 14% among 2,400. AID 488926;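 active means membrane potential signal drops by more than 5 SD from the mean control signal, in both duplicate plates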;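 further: plate controls were acetylcholine ECmax control wells for no effect and buffer only wells for full effect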
# TRPC4/MOR mod: selectivity of TRPC6 modulators against mouse TRPC4 | shares compounds with TRPC6 inhibitor | HEK293 TRPC4/mu-opioid, membrane potential fluorescence | percent change from control (negative = decrease, positive = increase), % at 10 µM | hit rate 69% among 2,400 | AID 488927;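 active means membrane potential signal moved up or down beyond 5 SD of buffer control wells, in both duplicate plates, actives on both sides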;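 further: plate controls were assay buffer wells for no effect and DAMGO maximal-effect wells for full effect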
# TRPC4 ctr inh 2: second selectivity test of TRPC6 modulators against mouse TRPC4. shares compounds with TRPC6 inhibitor. HEK293 TRPC4/mu-opioid, membrane potential dye fluorescence; stimulated with maximal-effect DAMGO. inhibition, % at 10 µM. hit rate 55% among 2,400. AID 488928;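 active means drop in membrane potential signal beyond 5 SD of the control wells in both duplicate plates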;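 further: TRPC4 counter screen for TRPC6 hits run under conditions tuned for TRPC6 not TRPC4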
# TRPC6 block conf: mouse TRPC6 inhibitor confirmation. shares compounds with TRPC6 inhibitor. HEK293-TRPC6, membrane potential dye, ACh-evoked depolarization. inhibition, % at 10 µM. hit rate 43% among 3,300;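 active means fluorescence ratio falls more than 5 SD below the full-stimulation control mean, in both duplicate runs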;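 further: integrated fluorescence ratio of peak minus minimum over baseline after agonist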
# TRPC6 act conf: mouse TRPC6 activator confirmation; shares compounds with TRPC6 inhibitor; HEK293-TRPC6 membrane potential dye fluorescence, FDSS; activation, % at 10 µM; hit rate 11% among 2,800;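 active means ratio signal rise beyond 5 SD above unstimulated control wells' mean, seen in both duplicate runs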;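 further: plate controls were buffer EC0 wells for no effect and acetylcholine ECmax response for full effect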
# * = called active by the depositor; i = inactive; . = no result shown.
SMILES,TRPC4 agonist,TRPC6 act,DSG3 Ab inh,TRPC4 potent,TRPC6 inhibitor,TRPC4 block,HEK293 MPD ctr,HEK293 MPD ctr 2,TRPC4/MOR mod,TRPC4 ctr inh 2,TRPC6 block conf,TRPC6 act conf
CCOc1ccc(NC(=O)NC2CCS(=O)(=O)C2)cc1 (configuration not stated),i,i,112.3,i,i,i,.,.,.,.,.,.
CC(CNC(=O)c1ccc(OC2CCN(Cc3ccccn3)CC2)cc1)c1ccccc1 (configuration not stated),i,i,.,i,i,i,.,.,.,.,.,.
Cc1cccc(C(=O)N=c2c(C#N)cc3c(=O)n4cccc(C)c4nc3n2Cc2ccco2)c1,i,i,80.3,i,-5.08*,i,123.5%*,i,-54.5%*,36.0%*,i,i
COc1ccc(S(=O)(=O)Nc2noc3ccccc23)cc1OC,i,i,91.2,i,i,i,.,.,.,.,.,.
C=CCc1cc(Cl)ccc1OCCN(C)C,i,i,103.4,i,-5*,.,i,i,8.0%*,i,i,i
COc1cccc(N2[C@@H](CC(=O)O)c3ccc(/C=C/C(=O)O)cc3S2(=O)=O)c1,i,i,101.1,i,i,.,.,.,.,.,.,.
CNC(=O)c1cc(NC(=O)CCn2nc(-c3ccc(C)cc3)c3ccccc3c2=O)ccc1OC,i,i,111.1,i,i,i,.,.,.,.,.,.
CSc1ccccc1NC(=O)c1ccccc1N(Cc1ccccc1)S(C)(=O)=O,i,i,97.8,i,-5.15*,i,141.5%*,i,29.5%*,i,i,.
O=c1c(Cc2ccc(F)cc2)c(O)ccn1Cc1ccc(F)cc1,i,i,96.0,i,i,i,.,.,.,.,.,.
CN1CCN(c2ccc(NC(=O)c3cc4ccccc4o3)cc2)CC1,i,i,98.3,i,-5.17*,i,i,i,i,48.5%*,41.0%*,i
CCOc1ccc(S(=O)(=O)Nc2cc(Cl)ccc2O)cc1,i,i,128.5,i,-5.31*,i,i,i,-15.5%*,i,i,i
COc1ccc(-c2noc(CN3CCCC(OCc4ccccn4)C3)n2)cc1 (configuration not stated),i,i,108.5,i,i,i,.,.,.,.,.,.
CSc1nc(-c2ccc(Cl)cc2Cl)[nH]c(=O)c1C#N,i,13.5*,101.7,i,i,i,i,i,12.0%*,i,i,i
COc1cc(C2c3c(oc4ccccc4c3=O)C(=O)N2Cc2ccco2)ccc1O (configuration not stated),i,i,96.3,i,i,i,.,.,.,.,.,.
NCCN1C(=O)S/C(=C\c2ccc3c(c2)OCO3)C1=O,i,i,100.9,i,-5.42*,i,i,i,-9.5%*,41.5%*,36.5%*,i
C[n+]1ccccc1/C=C/c1ccc([N+](=O)[O-])cc1,i,i,94.7,i,-7.27*,i,-249.5%*,110.0%*,-40.5%*,52.0%*,64.5%*,i
O=S(=O)(Cc1ccccc1Cl)NCCc1ccccc1,i,i,101.1,i,i,i,.,.,.,.,.,.
CCc1cc(-c2nnn(CCC3COCCO3)c2CC)ccc1-c1cn(Cc2ccccc2)nn1 (configuration not stated),.,.,100.2,.,.,.,.,.,.,.,.,.
COCCCn1c(=NC(=O)c2ccccc2)c(C#N)cc2c(=O)n3cccc(C)c3nc21,i,i,98.8,i,-6.65*,i,i,i,i,i,i,i
CC(C)(C)NC(=O)C(c1ccc(O)cc1)N(Cc1ccco1)C(=O)CCC(=O)Nc1ccccn1 (configuration not stated),i,i,111.4,i,i,i,.,.,.,.,.,.
CN(Cc1ccccc1)CC1C2CCC(C2)C1O (configuration not stated),.,.,114.2,.,.,.,.,.,.,.,.,.
O=C(O)CC(Cc1ccc(Cl)cc1)C(=O)NCC12CC3CC(CC(C3)C1)C2 (configuration not stated),i,i,99.7,i,i,i,.,.,.,.,.,.
CC(C(=O)Nc1ccc([N+](=O)[O-])cc1)N1CCN(C/C=C/c2ccccc2)CC1 (configuration not stated),i,i,122.1,i,-5.98*,i,i,i,i,54.0%*,i,i
Cc1ccc(-c2nn(-c3cccc(F)c3)cc2CNCc2cccnc2)o1,121*,i,143.4,i,-5.66*,i,i,i,41.0%*,85.0%*,i,i
O=C(COC(=O)CCc1c[nH]c2ccccc12)NCc1ccc2c(c1)OCO2,i,i,96.7,i,i,i,.,.,.,.,.,.
CCCn1c(=N)c(C(=O)NCC2CCCO2)cc2c(=O)n3cccc(C)c3nc21 (configuration not stated),i,i,96.0,i,i,i,.,.,.,.,.,.
O=C(COC(=O)CNC(=O)c1ccc(Cl)cc1)Nc1cccc(S(=O)(=O)N2CCCC2)c1,i,i,92.7,i,i,i,.,.,.,.,.,.
Cc1cc(NCCCN(C)C)n2nc(-c3cccs3)cc2n1,i,i,100.5,12*,-8.23*,i,-349.0%*,81.5%*,-58.5%*,57.5%*,69.0%*,i
CN1CCN(C(=O)C2CCN(c3ncc(C(F)(F)F)cc3Cl)CC2)CC1,i,i,93.6,i,-5.18*,i,i,i,i,i,i,i
COc1cccc(CNC(=O)CCC2CCCN(c3cc(C)nc(N4CCCC4)n3)C2)c1 (configuration not stated),i,i,104.9,i,-6.1*,i,i,i,-9.0%*,43.0%*,47.5%*,i
